What was measured:
Assay type in all cases: functional
Homo sapiens [1] = organism: Homo sapiens; assay: Sensory evaluation was done at a concentration of 650 p.p.m. against property of bitterness.
Procedure, shortened: (§1)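 Aqueous sample solutions were tasted at about pH 7, so carboxylic acids were in ionized form.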

Homo sapiens [2] = organism: Homo sapiens; assay: Sensory evaluation was done for sweetness at a concentration of 650 p.p.m. against compound potency calculated on a molar basis.
Procedure, shortened: (§2)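 Sweetness tasted in solutions held near pH ~7, so carboxylic acids are ionized. Potency is reported two ways: on a weight basis (Pw) and on a molar basis (Pm).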

Homo sapiens [3] = organism: Homo sapiens; assay: Sensory evaluation was done for sweetness at a concentration of 650 p.p.m. against compound potency calculated on weight basis.; procedure, shortened: as §2
Homo sapiens [4] = organism: Homo sapiens; assay: Sensory evaluation was done for sweetness at a concentration of 650 p.p.m. against sample intensity relative to 10% sucrose.; procedure, shortened: as §2
Homo sapiens [5] = organism: Homo sapiens; assay: Sensory evaluation was done at a concentration of 650 p.p.m. against property of sweetness.; procedure, shortened: as §1
Homo sapiens [6] = organism: Homo sapiens; assay: Sensory evaluation was done at a concentration of 650 p.p.m. against other properties.; procedure, shortened: as §1
Homo sapiens [7] = organism: Homo sapiens; assay: Sensory evaluation was done at a concentration of 1000 p.p.m. against other properties.; procedure, shortened: as §1
Homo sapiens [8] = organism: Homo sapiens; assay: Sensory evaluation was done at a concentration of 1000 p.p.m. against property of sweetness.; procedure, shortened: as §1
Homo sapiens [9] = organism: Homo sapiens; assay: Sensory evaluation was done for sweetness at a concentration of 1000 p.p.m. against sample intensity relative to 10% sucrose.; procedure, shortened: as §1
Homo sapiens [10] = organism: Homo sapiens; assay: Sensory evaluation was done for sweetness at a concentration of 1000 p.p.m. against compound potency calculated on a molar basis.
Procedure, shortened: (§3)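 Solutions were tasted at about pH 7. Sweetness potency was expressed two ways: Pw, calculated on a weight basis, and Pm, calculated on a molar basis.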

Homo sapiens [11] = organism: Homo sapiens; assay: Sensory evaluation was done for sweetness at a concentration of 1000 p.p.m. against compound potency calculated on weight basis.; procedure, shortened: as §3
Homo sapiens [12] = organism: Homo sapiens; assay: Sensory evaluation was done at a concentration of 1000 p.p.m. against property of bitterness.; procedure, shortened: as §1
Homo sapiens [13] = organism: Homo sapiens; assay: Sensory evaluation was done at a concentration of 631 p.p.m. against property of bitterness.; procedure, shortened: as §1
Homo sapiens [14] = organism: Homo sapiens; assay: Sensory evaluation was done at a concentration of 631 p.p.m. against other properties.; procedure, shortened: as §1
Homo sapiens [15] = organism: Homo sapiens; assay: Sensory evaluation was done for sweetness at a concentration of 631 p.p.m. against sample intensity relative to 10% sucrose.; procedure, shortened: as §2
Homo sapiens [16] = organism: Homo sapiens; assay: Sensory evaluation was done for sweetness at a concentration of 631 p.p.m. against compound potency calculated on weight basis.; procedure, shortened: as §2
Homo sapiens [17] = organism: Homo sapiens; assay: Sensory evaluation was done at a concentration of 631 p.p.m. against property of sweetness.; procedure, shortened: as §1
Homo sapiens [18] = organism: Homo sapiens; assay: Sensory evaluation was done for sweetness at a concentration of 631 p.p.m. against compound potency calculated on a molar basis.; procedure, shortened: as §2
Homo sapiens [19] = organism: Homo sapiens; assay: Sensory evaluation was done at a concentration of 550 p.p.m. against property of bitterness.; procedure, shortened: as §1
Homo sapiens [20] = organism: Homo sapiens; assay: Sensory evaluation was done at a concentration of 550 p.p.m. against property of sweetness.; procedure, shortened: as §1
Homo sapiens [21] = organism: Homo sapiens; assay: Sensory evaluation was done at a concentration of 550 p.p.m. against other properties.; procedure, shortened: as §1
Homo sapiens [22] = organism: Homo sapiens; assay: Sensory evaluation was done for sweetness at a concentration of 550 p.p.m. against compound potency calculated on a molar basis.; procedure, shortened: as §2
Homo sapiens [23] = organism: Homo sapiens; assay: Sensory evaluation was done for sweetness at a concentration of 550 p.p.m. against sample intensity relative to 10% sucrose.; procedure, shortened: as §2
Homo sapiens [24] = organism: Homo sapiens; assay: Sensory evaluation was done for sweetness at a concentration of 550 p.p.m. against compound potency calculated on weight basis.; procedure, shortened: as §2
Homo sapiens [25] = organism: Homo sapiens; assay: Sensory evaluation was done at a concentration of 615 p.p.m. against property of sweetness.; procedure, shortened: as §1
Homo sapiens [26] = organism: Homo sapiens; assay: Sensory evaluation was done for sweetness at a concentration of 615 p.p.m. against compound potency calculated on a molar basis.; procedure, shortened: as §2
Homo sapiens [27] = organism: Homo sapiens; assay: Sensory evaluation was done at a concentration of 615 p.p.m. against other properties.; procedure, shortened: as §1
Homo sapiens [28] = organism: Homo sapiens; assay: Sensory evaluation was done for sweetness at a concentration of 615 p.p.m. against sample intensity relative to 10% sucrose.; procedure, shortened: as §2
Homo sapiens [29] = organism: Homo sapiens; assay: Sensory evaluation was done for sweetness at a concentration of 615 p.p.m. against compound potency calculated on weight basis.; procedure, shortened: as §2
Homo sapiens [30] = organism: Homo sapiens; assay: Sensory evaluation was done at a concentration of 615 p.p.m. against property of bitterness.; procedure, shortened: as §1

## C=C1C[C@@]23CC[C@H]4[C@@](C)(CCC[C@@]4(C)C(=O)OC(CCN)C(=O)O)[C@@H]2CC[C@]1(O[C@@H]1O[C@@H](CO)[C@@H](O)[C@H](O)[C@@H]1O[C@@H]1O[C@@H](CO)[C@@H](O)[C@H](O)[C@@H]1O)C3 (stereo partly specified)
Homo sapiens [1]
  Sensory evaluation: 18
Homo sapiens [2]
  Pm: 360
Homo sapiens [3]
  Pw: 170
Homo sapiens [4]
  Ip: 1.1
Homo sapiens [5]
  Sensory evaluation: 79
Homo sapiens [6]
  Sensory evaluation: 3

## CC1=CC(=O)NS(=O)(=O)O1 [ACESULFAME]
Homo sapiens [7]
  Sensory evaluation: 1
Homo sapiens [8]
  Sensory evaluation: 83
Homo sapiens [9]
  Ip: 1
Homo sapiens [10]
  Pm: 55
Homo sapiens [11]
  Pw: 100
Homo sapiens [12]
  Sensory evaluation: 16

## C=C1C[C@@]23CC[C@H]4[C@@](C)(CCC[C@@]4(C)C(=O)OCCC(S(=O)(=O)[O-])S(=O)(=O)[O-])[C@@H]2CC[C@]1(O[C@H]1O[C@H](CO)[C@@H](O)[C@H](O)[C@H]1O[C@@H]1O[C@H](CO)[C@@H](O)[C@H](O)[C@H]1O)C3.[Na+].[Na+]
Homo sapiens [13]
  Sensory evaluation: 0
Homo sapiens [14]
  Sensory evaluation: 4
Homo sapiens [15]
  Ip: 0.8
Homo sapiens [16]
  Pw: 120
Homo sapiens [17]
  Sensory evaluation: 96
Homo sapiens [18]
  Pm: 310

## C=C1C[C@@]23CC[C@H]4[C@@](C)(CCC[C@@]4(C)C(=O)OC(CCC(=O)[O-])C(=O)O)[C@@H]2CC[C@]1(O[C@@H]1O[C@@H](CO)[C@@H](O)[C@H](O)[C@@H]1O[C@@H]1O[C@@H](CO)[C@@H](O)[C@H](O)[C@@H]1O)C3.[Na+] (stereo partly specified)
Homo sapiens [19]
  Sensory evaluation: 2
Homo sapiens [20]
  Sensory evaluation: 84
Homo sapiens [21]
  Sensory evaluation: 10
Homo sapiens [22]
  Pm: 380
Homo sapiens [23]
  Ip: 0.9
Homo sapiens [24]
  Pw: 160

## C=C1C[C@@]23CC[C@H]4[C@@](C)(CCC[C@@]4(C)C(=O)OCCCP(=O)([O-])O)[C@@H]2CC[C@]1(O[C@@H]1O[C@@H](CO)[C@@H](O)[C@H](O)[C@@H]1O[C@@H]1O[C@@H](CO)[C@@H](O)[C@H](O)[C@@H]1O)C3.[Na+]
Homo sapiens [1]
  Sensory evaluation: 8
Homo sapiens [2]
  Pm: 280
Homo sapiens [3]
  Pw: 120
Homo sapiens [4]
  Ip: 0.8
Homo sapiens [5]
  Sensory evaluation: 87
Homo sapiens [6]
  Sensory evaluation: 5

## C=C1C[C@@]23CC[C@H]4[C@@](C)(CCC[C@@]4(C)C(=O)OCCC(N)C(=O)O)[C@@H]2CC[C@]1(O[C@@H]1O[C@@H](CO)[C@@H](O)[C@H](O)[C@@H]1O[C@@H]1O[C@@H](CO)[C@@H](O)[C@H](O)[C@@H]1O)C3 (stereo partly specified)
Homo sapiens [25]
  Sensory evaluation: 60
Homo sapiens [26]
  Pm: 420
Homo sapiens [27]
  Sensory evaluation: 5
Homo sapiens [28]
  Ip: 1.2
Homo sapiens [29]
  Pw: 200
Homo sapiens [30]
  Sensory evaluation: 35

From ChEMBL document CHEMBL1123134, “Diterpenoid sweeteners. Synthesis and sensory evaluation of stevioside analogues with improved organoleptic properties” (1985)
